# According to ChEMBL document CHEMBL4513216, “Probing the Open Global Health Chemical Diversity Library for Multistage-Active Starting Points for Next-Generation Antimalarials” (ACS Infect Dis, 2020):
# Test: Toxicity liver stage against HepG2, at 10uM
# Format: cell-based
# Parameters: test concentration 10 uM, cell line HepG2-A16-CD81EGFP
# Settings: human, HepG2-A16-CD81EGFP cells; read-out: INHIBITION
# How it was run: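 Uninfected HepG2-A16-CD81EGFP cells, 3 × 10^3 per well, 1536-well, plated on prespotted compound at 10 μM final, parasite-free screening media added to match infected plates; puromycin 10 μM positive, DMSO 0.5% negative; run in parallel with 48 h PbLuc assay at 37 °C, 5% CO2; viability by CellTiter-Glo luminescence, normalized to controls.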
row,Compound,cytotoxicity at 10 µM [%]
1,COc1cccc(CNc2cc(C)nc(-c3ccncc3)n2)c1OC,46.5
2,CCn1cc(CN2CCCN(C(=O)c3cc(C)no3)CC2)cn1,3.22
3,NC(=O)NC1CCN(Cc2ccccc2OCC(F)(F)F)CC1,0.451
4,Cc1nccc(N[C@H]2CN(CCS(C)(=O)=O)C[C@@H]2C2CC2)n1,0.34
5,CCCc1cnc(C)nc1N1CCC2(CCCO2)CC1,-13.4
6,c1cnc(N2CCO[C@@H]3CN(Cc4ccoc4)C[C@@H]3C2)nc1,-1.36
7,O=C(c1ccc2c(c1)CCO2)N1CCN(c2ccc(Cl)cn2)CC1,9.56
8,Cc1cn[nH]c1C1COCCN1C(=O)c1ccc2[nH]nnc2c1 (stereo unspecified),2.73
9,Cc1cc(NC(=O)N2CCOCC2)nn1-c1ccccc1Cl,11.1
10,CC(C)c1nccn1C1CCCN(C(=O)c2cnc[nH]2)C1 (stereo unspecified),-0.808
11,O=C(CCc1ccco1)NS(=O)(=O)Cc1ccon1,9.99
12,CCC(CO)NC(=O)Nc1cc(F)ccc1SCC(F)F (stereo unspecified),12.6
13,Cn1ccnc1SCCNc1cc(N2CCOCC2)ncn1,4.91
14,COc1ccc2c(C)c(C(=O)N3CCC(NC(C)=O)C3)oc2c1 (stereo unspecified),7.72
15,O=C(NCC(F)(F)F)C1CSCN1S(=O)(=O)c1cccc(F)c1 (stereo unspecified),18.7
16,CCn1nc2c(cc1=O)CN(CC(=O)Nc1nncs1)CC2,-0.284
17,Cc1ccoc1C(=O)N1CCn2cc(CN3CCCC3)nc2C1,-79.6
18,CNC(=O)c1cccc(CNC(C)c2cc(Cl)ccc2OC)c1 (stereo unspecified),10.3
19,CS(=O)(=O)N[C@@H]1CCN(Cc2cccs2)[C@H]1Cc1cccnc1,-78.5
20,CN(Cc1cc2n(n1)CCN(C(=O)[C@H]1CCCO1)C2)Cc1nccs1,7.92
21,CC(=O)c1ccc(CN2CC(Oc3ccccc3C)C2)cc1,-4.73
22,CCC(=O)N1CCC(NC2CCSCC2)C1 (stereo unspecified),2.85
23,CCC1=N[C@@]2(CC[C@@H]3CN(C(=O)NCc4ccccc4C)C[C@@H]32)C(=O)N1,-71.1

row,Compound,cytotoxicity at 10 µM [%]
1,O=C(c1ccsc1)N1CCc2ncc(Cn3cncn3)n2CC1,-78
2,CN(Cc1cc(Cl)c2c(c1)OCO2)Cc1cscn1,-2.76
3,O=C(c1cccc2c1OCO2)N1CCCC1Cn1cccn1 (stereo unspecified),3.46
4,O=C(NC[C@H]1OC[C@@H](NC2CCCCC2)[C@@H]1O)Nc1ccccc1,-11.6
5,Cc1nccn1-c1nccnc1C1CCCN(C)C1 (stereo unspecified),2.2
6,c1cn(-c2cnc(C3CCCNC3)cn2)cn1 (stereo unspecified),-25.2
7,O=C(c1cccnc1)N1CCC(c2nc(O)cc(-c3ccncc3)n2)C1 (stereo unspecified),-20.8
8,CC(C(=O)NC1CC1)S(=O)(=O)Cc1csc(-c2cccs2)n1 (stereo unspecified),9.02
9,CCn1cnnc1C1CCN(C(=O)c2cc(OC)ccc2OC)CC1,-4.2
10,Cc1ncsc1C(=O)NCCNc1ncccc1C#N,-21.5
11,CC(C)CC(=O)N1CC(=O)N(Cc2ccco2)CC(O)C1 (stereo unspecified),-8.23
12,O=C(Nc1c(N2CCCC2)cccc1N1CCCC1)c1cnccn1,-50.9
13,COCCOCC(=O)Nc1ccc(C)cc1Cl,1.85
14,Cc1cccc2c1OCCCC2NCc1nccn1Cc1ccccc1 (stereo unspecified),1.38
15,CC(C)(C)C(O)CN1CCN(Cc2cccc(C#N)c2)CC1 (stereo unspecified),3.7
16,O=C(CCN1CCCC(CC2CC2)(C(=O)O)C1)NC1CCCC1 (stereo unspecified),18.7
17,COCCCC1(CO)CCCN(Cc2cccc(C#N)c2)C1 (stereo unspecified),4.16
18,O=C(c1ccncc1)N1CCc2ncnc(C3CC3)c2CC1,-75.6
19,CCOC(C)c1nc(Cn2cc(-n3cccc3)cn2)cs1 (stereo unspecified),3.81
20,COc1cc(C(=O)NS(=O)(=O)c2cccc(C#N)c2)cc(OC)c1Br,-9.67
21,CC(C)c1nnc2n1CCN(C(=O)c1ccnc(-n3ccnc3)c1)C2,-29
22,Cc1nc(-c2ccc(CC(=O)N3CCN(C(=O)C4CC4)CC3)cc2)cs1,9.86
23,NC(=O)c1cc2c(nc1Oc1ccccc1CN1CCCCC1)CCC2,3.71

row,Compound,cytotoxicity at 10 µM [%]
1,Cc1nccn1-c1cc(CNC(=O)NCC2CCCO2)ccn1 (stereo unspecified),-7.9
2,O=C(CCC(F)(F)F)N1CCCC(c2ncc[nH]2)C1 (stereo unspecified),2.14
3,CC(C)Cc1nc(CS(=O)(=O)c2ccccc2)no1,9.52
4,Cc1cccc(N2CCC3(CCCN3Cc3cn(C)nc3C)CC2)n1,-4.78
5,Cn1cc(C(=O)N2CCCC(Cc3cnccn3)C2)cn1 (stereo unspecified),-8.16
6,CN(C)C(=O)[C@@H]1C[C@@H]2CCN(Cc3ccc4c(c3)OCO4)C[C@@H]2O1,2.26
7,COc1cccc(CN(C)Cc2nc3c(cnn3C)c(=O)[nH]2)c1OC,-4.28
8,O=C1C(N2CCN(c3ccccc3Cl)CC2)CCN1C1CCOCC1 (stereo unspecified),-0.455
9,CCN1CCC(CNS(=O)(=O)N2CCc3ccccc3C2)C1 (stereo unspecified),-15.4
10,Cc1oncc1C(=O)N[C@@H]1CN(C2CCC2)C[C@@H]2CCCO[C@@H]21,-109
11,N#Cc1cc(NS(=O)(=O)c2cc(C(=O)O)cc(Cl)c2Cl)ccc1F,-1.37
12,Cc1nccn1C1CCCN(C(=O)c2cccc(S(C)(=O)=O)c2)C1 (stereo unspecified),-11.6
13,CCc1noc(CC)c1CC(=O)N1CCCC(N2CCCCC2)C1 (stereo unspecified),-15.3
14,Cc1cnn(CC2CN(CC(=O)N(C)Cc3ccsc3)CCO2)c1 (stereo unspecified),-10.6
15,Cc1c(NC(=O)CN2CCC(Oc3cnccn3)CC2)cnn1C,-4.68
16,CC(C)C(C(=O)N1CCN(Cc2ccccn2)CC1)n1cncn1 (stereo unspecified),-14.5
17,Cn1ncc2c(N3CCC(CCO)CC3)nc(C(C)(C)C)nc21,14.6
18,O=c1c(Cc2ccccc2)c(O)ccn1Cc1cccs1,10.2
19,N#Cc1cccnc1Nc1ccc(N2CCC(C(N)=O)CC2)cc1,-40.1
20,Cc1c(F)cc(C(=O)NCC(F)(F)F)cc1NCC(=O)N(C)C,10.2
21,COC(=O)CN(Cc1ccccc1C)C(=O)CCNC(=O)C(C)(C)C,12.9
22,CC(C)(O)CNC(=O)c1sccc1Br,-5.58
23,CCOCC1c2c(cnn2CC2CC2)CCN1C(=O)c1ccncn1 (stereo unspecified),-118

row,Compound,cytotoxicity at 10 µM [%]
1,CN(CC(=O)NC1CCOCC1)C1CCCN(c2cccnn2)C1 (stereo unspecified),-8.97
2,CCc1nc(CN(C)C2CCN(Cc3ccc(Cl)s3)C2)no1 (stereo unspecified),9.41
3,Cc1c[nH]c(CN2CCOC(c3ccc(Cl)c(Cl)c3)C2)c(C)c1=O (stereo unspecified),17.7
4,CC(C)(C)N1CCCN(C(=O)c2csc(S(N)(=O)=O)c2)CC1,5.06
5,Cc1cccc(OCC(O)CN2CCN(c3nccs3)CC2)c1 (stereo unspecified),16.5
6,Cc1nnc(CN(C)CC2(O)CCCN(CCC3CCCCC3)C2=O)o1 (stereo unspecified),17.1
7,CCN1CCCCC1C(=O)N1CCc2onc(-c3ccc(Cl)cc3)c2C1 (stereo unspecified),-60.1
8,COc1ccc(CN2CCNC(=O)CC2)cc1SC(F)(F)F,0.66
9,O=C(c1cnnn1-c1ccccc1)N1CCCC(c2ccn[nH]2)C1 (stereo unspecified),-2.75
10,Cc1c(-c2cnn(C)c2)nc(N)c(C#N)c1-c1ccc(CO)o1,-117
11,Cn1ccc(C(=O)NC2CCC23CCN(C(=O)c2cnccn2)CC3)c1 (stereo unspecified),-71.4
12,CN(CCC(O)c1ccccc1)Cc1nc(-c2ccccc2)no1 (stereo unspecified),7.86
13,Cc1cc(O)nc(C2CN(CCC(F)(F)F)CCO2)n1 (stereo unspecified),-27.4
14,CN(CCc1ccncc1)Cc1nccn1Cc1ccccc1,15.1
15,O=C1CCc2cc(NC(=O)N3CCCN(Cc4cccs4)CC3)ccc21,-11.1
16,COc1ccccc1OCCN1CCCCC1Cn1cncn1 (stereo unspecified),-32.7
17,CN(Cc1ccc(-n2ccnc2)cc1)CC1CCCN1c1cccnn1 (stereo unspecified),-6.21
18,c1cncc(OC[C@@]23CCO[C@@H]2CCN(Cc2cccs2)C3)c1,14.6
19,NC(=O)CC1CCCCN1C(=O)Cc1cccc(Br)c1 (stereo unspecified),1.77
20,CC(C)n1ccc2cc(C(=O)Nc3nc[nH]n3)ccc21,4.06
21,CCc1nc2c(c(N3CCOCC3)n1)CCN(C(=O)N1CCCC1)CC2,7.6
22,Cc1nc(CN2CCN(CC(=O)Nc3c(C)cccc3C)CC2)no1,-3.1
23,Nc1nccc(NCc2cc3n(n2)CCCN(C(=O)C2CCC2)C3)n1,-6.49

row,Compound,cytotoxicity at 10 µM [%]
1,Cc1cc(C)n(-c2ccc(C(=O)N3CCCC3c3cnn(C)c3)cc2)n1 (stereo unspecified),-7.41
2,CCS(=O)(=O)NCCCNc1cc(N2CCCC2CO)ncn1 (stereo unspecified),2.2
3,Cc1cccc(C(=O)N2CCCCC2c2nc(C)cs2)n1 (stereo unspecified),-7.26
4,NC(=O)Nc1cc(F)ccc1SCC(F)F,0.0687
5,CN(Cc1noc2c1CCCC2)C(=O)C1CCOc2ccccc2C1 (stereo unspecified),-7.11
6,COc1cccc2c1OCC(CNC(=O)CCn1cnnn1)C2 (stereo unspecified),-144
7,CC(C)Nc1nc(N2CCOCC2)nc2c1CN(CC(=O)N(C)C)CC2,7.77
8,CC(C)N1CCOC(CC(=O)N2CCCN(Cc3ccncc3)CC2)C1 (stereo unspecified),-7.49
9,CC(C)N1CCCC2(CCN(c3nccc(C(F)(F)F)n3)C2)C1=O (stereo unspecified),11.4
10,Cc1cc(C)nc(NC2CCOC3(CCCC3)C2)n1 (stereo unspecified),7.93
11,Cc1csc2c(C3CCCN(C(=O)CCCn4cncn4)C3)nc(C)n12 (stereo unspecified),7.69
12,O=C(O)c1cccc(N2CCC(Oc3cccc(F)c3)CC2)n1,-44.1
13,Cc1cccc(N2CC[C@@H]3[C@@H](CO[C@H]3CNC(=O)c3ccco3)C2)n1,-1.67
14,Cc1nc(C)n(CC2CCCN2Cc2nc3ccccc3nc2C)n1 (stereo unspecified),6.21
15,Fc1cnc(N2CC[C@@H]3O[C@H](COCc4ccccn4)CC[C@@H]32)nc1,2.9
16,c1cnc(NCC2Cn3nnc(-c4ccoc4)c3CO2)nc1 (stereo unspecified),-76.1
17,Clc1ccc(OCCCN2CCN(c3cnccn3)CC2)cc1,-8.11
18,COc1ncc(CN(CCN(C)C)Cc2ccc(C)s2)cn1,-50.3
19,Cc1nn(C)cc1CN1CCCC(n2c(=O)oc3ccccc32)C1 (stereo unspecified),3.33
